Screening results as filed in PubChem.
Only some compounds are listed: those with a hit (about 3.5% of all), similar ones and a draw of the others.
MrgX1 antagonist: human MrgX1 receptor antagonism, primary screen. MRGX1-HEK293 calcium flux, Fluo-4, BAM8-22 antagonism; active compounds read low. B-score at 10 µM. AID 588676. 1.3% of 310,000 active;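 active = calcium-response B-score plate-corrected more than 3 library SD below zero, starting fluorescence within 5 deviations, no agonist response on first addition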;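 note: peak minus trough fluorescence over baseline after final BAM8-22 challenge near maximal dose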
Target sequence (Q96LB2 whole entry, looked up): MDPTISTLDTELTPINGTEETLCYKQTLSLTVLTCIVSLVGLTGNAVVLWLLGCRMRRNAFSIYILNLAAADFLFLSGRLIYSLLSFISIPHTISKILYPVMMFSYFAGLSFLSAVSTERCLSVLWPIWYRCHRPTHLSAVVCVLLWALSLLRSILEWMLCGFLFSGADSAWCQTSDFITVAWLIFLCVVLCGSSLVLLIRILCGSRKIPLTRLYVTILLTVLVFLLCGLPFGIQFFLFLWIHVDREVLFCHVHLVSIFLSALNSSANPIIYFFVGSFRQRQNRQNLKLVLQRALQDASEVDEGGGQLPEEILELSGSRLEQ
RGS4 inh: human RGS4 inhibition; P49798; HEK293 M3R/RGS4 inducible, Fluo-4 calcium flux; active compounds read high; triggered by carbachol at its EC20; B-score at 10 µM; 0.45% of 310,000 active; AID 463165;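 active = B-score, a plate-corrected calcium signal, over three deviations above library mean, with baseline fluorescence within five deviations of library mean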;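 note: RGS4 expression induced by doxycycline in cells with stable M3 receptor; B-score is computed from the integrated fluorescence ratio over baseline after carbachol; higher B-score means a larger calcium signal and so more RGS4 inhibition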
Target sequence (P49798 whole entry, looked up): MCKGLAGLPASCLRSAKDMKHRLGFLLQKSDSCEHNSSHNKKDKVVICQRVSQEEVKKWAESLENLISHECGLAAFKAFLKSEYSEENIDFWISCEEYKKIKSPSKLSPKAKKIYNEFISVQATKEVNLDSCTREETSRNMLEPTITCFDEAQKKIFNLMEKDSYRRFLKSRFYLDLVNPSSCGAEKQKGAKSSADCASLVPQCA
RGS4 pot: potentiators or activators of RGS4; 0.92% of 310,000 active; HEK293 M3R/inducible RGS4, carbachol calcium flux Fluo4; active compounds read low; AID 463111; B-score at 10 µM;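 active = B-score of the integrated calcium signal more than 4 SD below the library mean, with starting fluorescence not abnormally high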;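 note: negative B-score means reduced calcium response which marks RGS4 activation or potentiation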
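System – HEK293 FlpIn-TREx cells, stable M3R, doxycycline-inducible RGS4 · Reagent – ECmax carbachol challenge · Times – compound preincubation 20 min at room temperature before agonist · Technique – Fluo4 fluorescence kinetic imaging of calcium · Measure – B score of integrated Fluo4 ratio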
MrgX1 agonist: activates human MrgX1 receptor signaling | Q96LB2 | MrgX1-HEK293 cells, Fluo-4 calcium fluorescence, agonist mode; active compounds read high | B-score at 10 µM | 0.44% of 310,000 active;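 active = calcium response B-score plate-corrected fluorescence ratio at least 3 library SD, with starting fluorescence B-score inside 5 SD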
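Material: HEK293 cells stably expressing human MrgX1 receptor | Quantity: 15,000 cells per well | Times: Cells plated overnight, dye loaded 0.5 h 37 °C, 0.5 h room temperature | Measured by: Kinetic Fluo-4 NW fluorescence of intracellular calcium | Control set: Positive and negative controls per plate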
MrgX1 PAM: allosterically activates human MrgX1 receptor signaling. MrgX1-HEK293, Fluo-4 calcium flux, FDSS; active compounds read high. B-score at 10 µM. 0.63% of 310,000 active. AID 588675;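 active = plate-corrected calcium response at least 3 library SD above typical, normal starting fluorescence, not activating the receptor alone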;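 note: compound read alongside a low EC10 to EC30 dose of BAM8-22 agonist; peak minus trough fluorescence over baseline measured at the second addition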
MrgX1 antag conf: confirmation of human MrgX1 receptor antagonists; shares compounds with MrgX1 antagonist; MrgX1-HEK293, BAM8-22 calcium flux, Fluo-4; active compounds read low; remaining BAM8-22 calcium response % of control (active compounds read low), % at 10 µM; 19% of 2,300 active;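 active = remaining agonist calcium response no higher than 100% minus 3 SD of agonist-only control wells, with starting fluorescence near control levels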;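 note: agonist BAM8-22 given at a near maximal EC90 to ECmax level; peak minus minimum fluorescence divided by baseline after agonist addition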
HEK293 Ca flux: counter-screen for MrgX1 antagonists: effect in parental HEK293 cells; shares compounds with MrgX1 antagonist; Fluo-4 calcium fluorescence, FDSS; fluorescence ratio F(max-min)/F0 at 10 µM; 2% of 4,000 active;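 active = duplicate-averaged calcium fluorescence ratio at least three times the standard deviation of buffer wells, a nonspecific response in parental cells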
HEK293 Ca counter: activity in parental HEK293 cells without MrgX1. shares compounds with MrgX1 antagonist. parental HEK293 calcium flux, Fluo-4 fluorescence ratio; active compounds read high. fluorescence ratio F(max-min)/F0 at 10 µM. 0.4% of 4,000 active;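 active = calcium fluorescence ratio, averaged over duplicates, at least 3 SD of the buffer-well ratio, meaning a nonspecific response in receptor-free cells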;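 note: untransfected parental HEK293 lacking MrgX1 used as counterscreen for MrgX1 allosteric activators; fluorescence change taken during the second addition on a kinetic imager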
HEK293 Ca cntr2: activity in parental HEK293 cells lacking MrgX1 receptor | shares compounds with MrgX1 antagonist | Fluo-4 calcium fluorescence (FDSS); active compounds read high | fluorescence ratio F(max-min)/F0 at 10 µM | 8.7% of 4,000 active | AID 624115;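 active = calcium fluorescence ratio at least three times the spread of buffer wells, meaning a non-specific response in parental cells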
Large screens that a line does not name were inactive (follow-up assays come after a bar, where shown).

N#CC1(NC(=O)CN2CCN(S(=O)(=O)c3ccccc3F)CC2)CCCC1	MrgX1 antagonist -4.92 | MrgX1 antag conf inactive | HEK293 Ca flux inactive | HEK293 Ca counter inactive | HEK293 Ca cntr2 inactive
O=C(c1ccc(S(=O)(=O)N2CCOCC2)cc1)N(c1cccc(Cl)c1)C1C=CS(=O)(=O)C1 (configuration not stated)	none
CC(=O)NS(=O)(=O)c1ccc(NC(=S)NC(=O)Cc2ccccc2)cc1	MrgX1 antagonist -6.1 | MrgX1 antag conf inactive | HEK293 Ca flux inactive | HEK293 Ca counter inactive | HEK293 Ca cntr2 inactive
Cc1ccc2nsnc2c1NC(=O)COc1ccccc1F	MrgX1 antagonist -6.1 | MrgX1 antag conf 83.5% | HEK293 Ca flux inactive | HEK293 Ca counter inactive | HEK293 Ca cntr2 inactive
COc1ccc(C2=C/C(=C/c3cccnc3)C(=O)O2)cc1OC	none
CCOC(=O)c1cc(N)cc([N+](=O)[O-])c1	none
O=C(CN1C2CCC1CC(NC(=O)NC1CCCCC1)C2)NC1CC1 (configuration not stated)	MrgX1 antagonist -5.54 | MrgX1 antag conf inactive | HEK293 Ca flux inactive | HEK293 Ca counter inactive | HEK293 Ca cntr2 inactive
CCOC(=O)C1=C(C)Nc2nc(SCC)nn2C1c1ccc(OC)cc1 (configuration not stated)	none
O=C(CN1C(=O)NC2(CCCC2)C1=O)N1CCN(S(=O)(=O)c2ccccc2[N+](=O)[O-])CC1	none
CCOC(=O)N1CCC(=NNC(=O)NC2CCCCC2)CC1	MrgX1 antagonist -21 | MrgX1 antag conf inactive | HEK293 Ca flux inactive | HEK293 Ca counter inactive | HEK293 Ca cntr2 inactive
CCN(CC)c1ccc(N=Cc2ccc(N(CC)CC)cc2O)cc1	MrgX1 antagonist -8.15 | MrgX1 antag conf inactive | HEK293 Ca flux 0.238 | HEK293 Ca counter inactive | HEK293 Ca cntr2 46.2
Nc1c(S(=O)(=O)c2cccs2)c2nc3ccccc3nc2n1CC1CCCO1 (configuration not stated)	MrgX1 antagonist -7.03 (no result: RGS4 inh, RGS4 pot) | MrgX1 antag conf inactive | HEK293 Ca flux inactive | HEK293 Ca counter inactive | HEK293 Ca cntr2 inactive
O=C(O)CCc1ccc(-c2ccc(Cl)cc2)o1	none
O=C(NCCCN1CCOCC1)c1cccs1	MrgX1 antagonist -8.79 (no result: RGS4 inh, RGS4 pot) | MrgX1 antag conf 79.2% | HEK293 Ca flux inactive | HEK293 Ca counter inactive | HEK293 Ca cntr2 inactive
O=C(NCCN1CCOCC1)c1ccc2c(c1)N(Cc1ccccc1)C(=O)CS2	none
Cc1ccc(S(=O)(=O)c2nc(-c3cccs3)oc2SCC(N)=O)cc1	MrgX1 antagonist -7.12 | MrgX1 antag conf inactive | HEK293 Ca flux inactive | HEK293 Ca counter inactive | HEK293 Ca cntr2 inactive
NS(=O)(=O)c1cccc(NC(=O)COC(=O)C2(c3cccc(F)c3)CCCC2)c1	none
Cc1cc(C)n2ncc(C(=O)Nc3cccc(O)c3)c2n1	MrgX1 antagonist -5.86 | MrgX1 antag conf inactive | HEK293 Ca flux inactive | HEK293 Ca counter inactive | HEK293 Ca cntr2 inactive
O=C1c2ccccc2OC2(C=Cc3ccccc3O2)N1Cc1ccccc1 (configuration not stated)	MrgX1 antagonist -5 | MrgX1 antag conf inactive | HEK293 Ca flux inactive | HEK293 Ca counter inactive | HEK293 Ca cntr2 inactive
O=C(COc1ccc(S(=O)(=O)N2CCCC2)cc1Cl)NCc1ccccn1	MrgX1 antagonist -6.2 | MrgX1 antag conf inactive | HEK293 Ca flux inactive | HEK293 Ca counter inactive | HEK293 Ca cntr2 inactive
